From ChEMBL document CHEMBL4304743, “Discovery of ( E)- N1-(3-Fluorophenyl)- N3-(3-(2-(pyridin-2-yl)vinyl)-1 H-indazol-6-yl)malonamide (CHMFL-KIT-033) as a Novel c-KIT T670I Mutant Selective Kinase Inhibitor for Gastrointestinal Stromal Tumors (GISTs)” (J Med Chem, 2019)
Active and inactive are the calls of the source. The rule behind the calls is not given here.

Legend:
[1] = molecular target: Mast/stem cell growth factor receptor Kit (Homo sapiens, UniProt P10721, T670I); test: Inhibition of TEL fused wild type c-KIT T670I mutant (unknown origin) transfected in mouse BaF3 cells assessed as reduction in phosphorylation at Y703 residue after 2 hrs by Western blot analysis; format: cell-based
Mast/stem cell growth factor receptor Kit, sequence (P10721 26-976 T670I limits assumed): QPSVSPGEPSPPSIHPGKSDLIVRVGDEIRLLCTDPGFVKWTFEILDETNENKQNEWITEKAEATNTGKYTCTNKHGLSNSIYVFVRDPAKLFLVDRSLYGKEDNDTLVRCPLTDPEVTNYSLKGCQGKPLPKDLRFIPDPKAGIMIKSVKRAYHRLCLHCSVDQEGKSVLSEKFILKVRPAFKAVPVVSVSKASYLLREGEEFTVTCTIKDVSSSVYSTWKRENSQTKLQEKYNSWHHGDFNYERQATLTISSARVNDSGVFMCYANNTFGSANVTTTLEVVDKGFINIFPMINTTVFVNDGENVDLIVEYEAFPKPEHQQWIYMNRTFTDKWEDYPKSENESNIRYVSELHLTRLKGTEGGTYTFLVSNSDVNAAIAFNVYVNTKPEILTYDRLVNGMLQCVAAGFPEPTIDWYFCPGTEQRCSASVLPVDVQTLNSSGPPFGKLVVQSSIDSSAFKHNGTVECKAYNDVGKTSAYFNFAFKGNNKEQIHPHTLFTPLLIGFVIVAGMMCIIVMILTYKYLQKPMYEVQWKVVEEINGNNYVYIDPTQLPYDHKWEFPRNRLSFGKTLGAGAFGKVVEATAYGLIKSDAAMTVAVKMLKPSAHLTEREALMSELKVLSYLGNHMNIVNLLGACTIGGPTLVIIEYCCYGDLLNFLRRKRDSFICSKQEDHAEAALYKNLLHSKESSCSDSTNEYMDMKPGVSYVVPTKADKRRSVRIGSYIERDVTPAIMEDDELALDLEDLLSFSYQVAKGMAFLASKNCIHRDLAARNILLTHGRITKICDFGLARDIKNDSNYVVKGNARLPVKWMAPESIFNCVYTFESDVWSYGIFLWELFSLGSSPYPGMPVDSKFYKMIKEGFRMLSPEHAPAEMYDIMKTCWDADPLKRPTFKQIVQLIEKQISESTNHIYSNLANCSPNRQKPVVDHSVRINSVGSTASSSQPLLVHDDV

Mus musculus [2] = test: Inhibition of c-KIT phosphorylation at Y703 residue in tumor of human GIST5R cells xenografted in nude mouse at 100 mg/kg, po administered as single dose and measured at 2 hrs; format: functional, organism-based
How it was run: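 Female nu/nu mice bearing subcutaneous GIST-5R xenografts (cells in Matrigel, right flank) given one oral gavage dose of 100 mg/kg in HKI suspension (0.5% methocellulose/0.4% Tween80 in ddH2O). Tumors collected over a 2 h time course; p-c-KIT, p-ERK and p-AKT assessed by Western blot; plasma drug levels monitored in parallel.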

[3] = test system: Mast/stem cell growth factor receptor Kit (Homo sapiens), P10721 [L576P]; test: Binding affinity to human partial length c-KIT L576P mutant (Y545 to D952 residues) expressed in bacterial expression system assessed as enzyme remaining activity at 1 uM by Kinomescan method relative to control
Mast/stem cell growth factor receptor Kit (Homo sapiens), P10721 [L576P], sequence (P10721 whole entry L576P, the tested form may be a part): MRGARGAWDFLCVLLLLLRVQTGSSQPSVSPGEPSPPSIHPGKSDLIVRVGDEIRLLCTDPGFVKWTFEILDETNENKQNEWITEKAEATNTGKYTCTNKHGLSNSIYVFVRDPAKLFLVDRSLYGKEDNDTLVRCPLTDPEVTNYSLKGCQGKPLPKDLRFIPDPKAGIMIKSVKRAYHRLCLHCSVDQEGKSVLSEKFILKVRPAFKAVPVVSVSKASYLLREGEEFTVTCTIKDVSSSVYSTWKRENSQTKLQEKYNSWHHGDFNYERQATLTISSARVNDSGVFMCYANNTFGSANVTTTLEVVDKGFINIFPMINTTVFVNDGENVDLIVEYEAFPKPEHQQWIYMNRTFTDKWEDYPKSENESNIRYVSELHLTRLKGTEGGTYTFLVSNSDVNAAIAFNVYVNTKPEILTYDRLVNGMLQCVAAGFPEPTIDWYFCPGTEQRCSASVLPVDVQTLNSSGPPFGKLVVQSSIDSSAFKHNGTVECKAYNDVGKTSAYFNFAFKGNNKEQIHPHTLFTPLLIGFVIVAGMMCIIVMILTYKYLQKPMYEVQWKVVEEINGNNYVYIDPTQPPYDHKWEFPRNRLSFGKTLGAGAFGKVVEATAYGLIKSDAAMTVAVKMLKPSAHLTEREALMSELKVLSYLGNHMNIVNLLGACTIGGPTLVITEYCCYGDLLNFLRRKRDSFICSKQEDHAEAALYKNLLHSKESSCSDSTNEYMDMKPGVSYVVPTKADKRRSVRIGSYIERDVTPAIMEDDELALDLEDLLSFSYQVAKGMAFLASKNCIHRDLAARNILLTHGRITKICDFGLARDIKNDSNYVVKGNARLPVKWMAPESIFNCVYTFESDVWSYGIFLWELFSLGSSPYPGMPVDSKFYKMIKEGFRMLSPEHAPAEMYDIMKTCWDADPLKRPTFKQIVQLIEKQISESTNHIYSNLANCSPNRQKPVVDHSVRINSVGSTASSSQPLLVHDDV
How it was run: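 KINOMEscan binding profile (DiscoverX) run at 1 μM against a panel of 468 kinases and mutants. Read-out is percent of control (%Ctrl) remaining bound.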

[4] = Selectivity ratio, ratio of inhibition of wild type TEL fused c-KIT (unknown origin) transfected in mouse BAF3 cells assessed as growth inhibition to inhibition of TEL fused c-KIT T670I mutant (unknown origin) transfected in mouse BAF3 cells assessed as growth inhibition; set-up: species or system Homo sapiens
How it was run: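 IL-3 independent BaF3 cells stably expressing tel-c-KIT wt or tel-c-KIT T670I, grown in RPMI 1640 with 10% FBS, 2% L-glutamine, 37 °C, 5% CO2. Suspension cells at 1.5 to 5 × 10^4 cells/mL mixed with serial compound dilutions and incubated 72 h. Viability read by CCK-8 absorbance at 450 nm, normalized to DMSO; GI50 from curve fit. Selectivity is wt GI50 over T670I GI50.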

[5] = test system: Mast/stem cell growth factor receptor Kit (Homo sapiens), P10721 [UNDEFINED MUTATION]; test: Inhibition of c-KIT 560 to 578 deletion mutant in human GISTT1 cells assessed as reduction in AKT phosphorylation at S473 residue at 0.1 uM to 3 uM after 1 hr by Western blot analysis; format: cell-based
Mast/stem cell growth factor receptor Kit (Homo sapiens), P10721 [UNDEFINED MUTATION], sequence (P10721 whole entry, looked up, stated change not applied, the tested form may be a part): as the sequence (P10721 whole entry L576P, the tested form may be a part) above, with P576L counted along it
How it was run: (§1)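 Serial compound dilutions applied for 1 h to GIST-T1, GIST-T1-T670I (CRISPR/Cas9 T670I knock-in, clone confirmed by Sanger sequencing) or GIST-5R cells in DMEM with 10% FBS. Cells then lysed and phospho-proteins detected by standard Western blotting.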

[6] = molecular target: T1, Serine/threonine-protein kinase pim-3 (Homo sapiens, UniProt Q86V86); test: Inhibition of wild-type human partial length PIM3 (G16 to A317 residues) expressed in bacterial expression system after 1 hr by Z-LYTE assay
[7] = test system: Mast/stem cell growth factor receptor Kit (Homo sapiens), P10721 [UNDEFINED MUTATION]; test: Inhibition of c-KIT 560 to 578 deletion/T670I double mutant in human GISTT1 cells assessed as reduction in c-KIT autophosphorylation at Y719 residue at 0.1 uM to 3 uM after 1 hr by Western blot analysis; format: cell-based; how it was run: as §1
[8] = test system: Mast/stem cell growth factor receptor Kit (Homo sapiens), P10721 [D820E]; test: Inhibition of TEL fused c-KIT D820E mutant (unknown origin) transfected in mouse BAF3 cells assessed as growth inhibition after 72 hrs by CCK8 assay; format: cell-based
Mast/stem cell growth factor receptor Kit (Homo sapiens), P10721 [D820E], sequence (P10721 whole entry D820E, the tested form may be a part): as the sequence (P10721 whole entry L576P, the tested form may be a part) above, with P576L, D820E counted along it
How it was run: (§2)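 Tel-c-KIT-transformed BaF3 lines (IL-3 independent) kept in RPMI 1640 with 10% FBS, 2% L-glutamine and pen/strep. Cells at 1.5 to 5 × 10^4 cells/mL mixed with graded compound and incubated 72 h at 37 °C, 5% CO2. Viability by CCK-8 absorbance at 450 nm, normalized to DMSO. GI50 from dose–response fit.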

[9] = test system: Mast/stem cell growth factor receptor Kit (Homo sapiens), P10721 [A829P]; test: Inhibition of TEL fused c-KIT A829P mutant (unknown origin) transfected in mouse BAF3 cells assessed as growth inhibition after 72 hrs by CCK8 assay; format: cell-based; how it was run: as §2
Mast/stem cell growth factor receptor Kit (Homo sapiens), P10721 [A829P], sequence (P10721 whole entry A829P, the tested form may be a part): as the sequence (P10721 whole entry L576P, the tested form may be a part) above, with P576L, A829P counted along it

[10] = molecular target: T1, Serine/threonine-protein kinase pim-3; test: Binding affinity to wild-type human partial length PIM3 (G16 to A317 residues) expressed in bacterial expression system assessed as enzyme remaining activity at 1 uM by Kinomescan assay relative to control
How it was run: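 KINOMEscan competition binding panel of 468 kinases and mutants, compound at 1 μM; binding reported as percent of control.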

[11] = Apparent volume of distribution in mouse at 10 mg/kg, po measured after 5 to 720 mins by LC-tandem mass spectrometry analysis; format: ADME, organism-based; conditions: in vivo
How it was run: (§3)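 Mice dosed 1 mg/kg i.v. or 10 mg/kg p.o.; plasma drug levels by LC-MS/MS, parameters by noncompartmental analysis; values not from triplicate testing.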

[12] = test system: Mast/stem cell growth factor receptor Kit (Homo sapiens), P10721 [V654A]; test: Inhibition of TEL fused c-KIT V654A mutant (unknown origin) transfected in mouse BAF3 cells assessed as growth inhibition after 72 hrs by CCK8 assay; format: cell-based; how it was run: as §2
Mast/stem cell growth factor receptor Kit (Homo sapiens), P10721 [V654A], sequence (P10721 whole entry V654A, the tested form may be a part): as the sequence (P10721 whole entry L576P, the tested form may be a part) above, with P576L, V654A counted along it

Mus musculus [13] = test: Inhibition of ERK phosphorylation at T202/Y204 residue in tumor of human GIST5R cells xenografted in nude mouse at 100 mg/kg, po administered as single dose and measured at 2 hrs; format: functional, organism-based
How it was run: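 Female nu/nu mice bearing subcutaneous GIST-5R tumors (cells in Matrigel, right flank) given one oral dose of 100 mg/kg in 0.5% methylcellulose/0.4% Tween80. Tumors collected over a 2 h time course. p-c-KIT, p-ERK and p-AKT measured alongside plasma drug levels.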

[14] = test system: Mast/stem cell growth factor receptor Kit (Homo sapiens), P10721 [UNDEFINED MUTATION]; test: Inhibition of c-KIT 560 to 578 deletion/T670I double mutant in human GIST5R cells assessed as reduction in AKT phosphorylation at S473 residue at 0.1 uM to 3 uM after 1 hr by Western blot analysis; format: cell-based; how it was run: as §1
[15] = Half-life in mouse at 10 mg/kg, po measured after 5 to 720 mins by LC-tandem mass spectrometry analysis; format: ADME, organism-based; conditions: in vivo; how it was run: as §3
Homo sapiens = organism: Homo sapiens; test: Induction of apoptosis in human GIST5R cells harboring c-KIT 560 to 578 deletion/T670I double mutant assessed as increase in cleaved caspase level after 24 hrs by Western blot analysis; format: functional, cell-based
[16] = molecular target: Platelet-derived growth factor receptor beta (Homo sapiens, UniProt P09619); test: Inhibition of wild-type human partial length PDGFRB (V582 to Y1009 residues) expressed in bacterial expression system after 1 hr by Z-LYTE assay
Platelet-derived growth factor receptor beta, sequence (P09619 whole entry, the tested form may be a part): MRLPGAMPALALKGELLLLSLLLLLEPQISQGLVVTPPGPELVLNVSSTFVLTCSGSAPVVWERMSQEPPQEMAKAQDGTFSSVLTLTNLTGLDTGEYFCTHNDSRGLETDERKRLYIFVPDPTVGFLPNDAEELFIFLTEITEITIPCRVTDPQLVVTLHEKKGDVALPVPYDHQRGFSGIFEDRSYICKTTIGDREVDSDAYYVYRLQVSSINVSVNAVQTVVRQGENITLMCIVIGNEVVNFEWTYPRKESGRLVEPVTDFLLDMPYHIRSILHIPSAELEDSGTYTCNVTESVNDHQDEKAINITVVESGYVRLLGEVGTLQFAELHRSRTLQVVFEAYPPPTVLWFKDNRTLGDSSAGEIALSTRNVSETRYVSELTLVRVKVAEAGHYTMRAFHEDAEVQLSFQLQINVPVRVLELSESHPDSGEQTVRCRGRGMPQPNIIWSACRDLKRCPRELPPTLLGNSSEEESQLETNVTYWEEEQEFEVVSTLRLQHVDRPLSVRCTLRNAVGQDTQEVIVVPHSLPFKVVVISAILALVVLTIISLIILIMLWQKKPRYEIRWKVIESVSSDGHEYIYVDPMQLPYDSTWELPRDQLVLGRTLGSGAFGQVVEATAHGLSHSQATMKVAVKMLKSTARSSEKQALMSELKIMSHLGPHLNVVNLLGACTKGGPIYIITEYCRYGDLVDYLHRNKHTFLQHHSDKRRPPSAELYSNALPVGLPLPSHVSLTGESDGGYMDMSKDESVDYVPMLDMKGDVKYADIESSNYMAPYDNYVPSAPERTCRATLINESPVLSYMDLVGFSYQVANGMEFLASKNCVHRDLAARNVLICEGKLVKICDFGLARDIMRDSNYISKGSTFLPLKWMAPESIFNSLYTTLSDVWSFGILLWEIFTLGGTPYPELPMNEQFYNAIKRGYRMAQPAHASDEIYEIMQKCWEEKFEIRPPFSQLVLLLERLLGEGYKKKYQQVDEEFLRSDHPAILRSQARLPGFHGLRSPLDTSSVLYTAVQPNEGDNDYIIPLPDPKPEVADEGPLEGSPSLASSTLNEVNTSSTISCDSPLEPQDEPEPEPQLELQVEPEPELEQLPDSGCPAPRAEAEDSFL

[17] = Oral bioavailability in mouse at 10 mg/kg measured after 5 to 720 mins by LC-tandem mass spectrometry analysis; format: ADME, organism-based; conditions: in vivo
[18] = test system: Mast/stem cell growth factor receptor Kit (Homo sapiens), P10721 [UNDEFINED MUTATION]; test: Inhibition of c-KIT 560 to 578 deletion/T670I double mutant in human GIST5R cells assessed as reduction in c-KIT autophosphorylation at Y823 residue at 0.1 uM to 3 uM after 1 hr by Western blot analysis; format: cell-based; how it was run: as §1
[19] = molecular target: Serine/threonine-protein kinase 25 (Homo sapiens, UniProt O00506); test: Inhibition of wild-type human partial length STK25 (V14 to H295 residues) expressed in bacterial expression system after 1 hr by Z-LYTE assay
Serine/threonine-protein kinase 25, sequence (O00506 whole entry, the tested form may be a part): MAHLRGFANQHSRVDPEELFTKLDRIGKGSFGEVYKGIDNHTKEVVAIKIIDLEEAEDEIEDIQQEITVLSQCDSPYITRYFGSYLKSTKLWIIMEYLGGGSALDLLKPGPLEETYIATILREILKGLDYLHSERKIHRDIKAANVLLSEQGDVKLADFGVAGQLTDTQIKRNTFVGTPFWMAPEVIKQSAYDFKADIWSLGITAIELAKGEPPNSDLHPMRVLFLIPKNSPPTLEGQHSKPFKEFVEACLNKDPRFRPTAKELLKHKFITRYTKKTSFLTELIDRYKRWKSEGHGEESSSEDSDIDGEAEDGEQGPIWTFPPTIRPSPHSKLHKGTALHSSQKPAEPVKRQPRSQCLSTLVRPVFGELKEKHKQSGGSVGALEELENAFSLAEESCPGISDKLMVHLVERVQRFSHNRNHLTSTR

With `O=C(CC(=O)Nc1ccc2c(/C=C/c3ccccn3)n[nH]c2c1)Nc1cccc(F)c1` the EC50 [1] was 77 nM, the inhibition (Mus musculus [2]) was “Active” and the Activity [3] was less than 1%. The RatioGI50 [4] was 26, the inhibition [5] was “Active” and the IC50 [6] was greater than 10000 nM. For the same compound, the inhibition [7] was “Active”, the GI50 [8] was 868 nM and the GI50 [9] was 6000 nM. It also gave an Activity [10] of 0%, a Vz [11] of 19 L/kg and a GI50 [12] of 525 nM. The inhibition (Mus musculus [13]) was “Active”, the inhibition [14] was “Active” and the half-life [15] was 1.6 h. The Activity (Homo sapiens) was “Dose-dependent effect”, the IC50 [16] was 2080 nM and the bioavailability [17] was 16.4%. For the same compound, the inhibition [18] was “Active” and the IC50 [19] was greater than 10000 nM.
